Reference: PMC7668563 (International journal of molecular biology (Edmond, Okla.), 2020)
Like-named read-outs stand apart in the source and are kept apart here.

Tests used:
[1] = biological target: T1, apo-human transferrin (apo-hTf) (Homo sapiens, UniProt P02787); assay: Far-UV circular dichroism titration of apo-hTf, secondary structure content
How it was run: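 Apo-hTf (4.0×10−7 mol L−1) in 2 mM Tris-HCl pH 7.4 was titrated with a 1.0×10−3 mol L−1 stock of test compound in Tris-HCl/2% DMSO, to final 0–2.4×10−6 mol L−1. Far-UV CD was recorded from 190–250 nm under nitrogen in a 1.0 cm cell: six scans at 100 nm/min. Baseline was buffer ± DMSO at room temperature. α-Helix was derived from MRE at 208 nm; β-sheet and random coil by the CD-RRG method.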

[2] = test system: human breast adenocarcinoma cell line, MCF-7; assay: MTT cell viability assay on MCF-7, 72 h exposure; type: cell-based; settings: MCF-7, 72 h of exposure
How it was run: (§1)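 HT-29 was grown in McCoy's 5A with 10% FBS. MCF-7 was grown in MEM with 10% FBS and 0.01 mg/mL insulin. Both were kept at 37°C, 5% CO2, trypsinized at 70–80% confluency and seeded at 1.5×10^4 cells/well for 24 h. Cells were then exposed for 72 h to test compound in 5% DMSO/95% medium, with DMSO-medium controls. MTT was added as a 2.67 mg/mL solution for 2 h. Formazan was dissolved in 10% Triton X-100/isopropanol and read at A570 minus A620. IC50 came from a sigmoidal fit of viability vs log concentration, eight replicas, triplicate, ±SD.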

[3] = biological target: T1, apo-human transferrin (apo-hTf); assay: Fluorescence quenching of apo-hTf; type: binding; settings: for biomolecular quenching rate constant kq: kq=Ksv/τ0; for Stern-Volmer quenching constant Ksv / number of binding sites n: pH 7.4; for quenching association constant Ka: pH 7.4, modified Stern-Volmer
How it was run: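 Intrinsic fluorescence of apo-hTf in Tris-HCl pH 7.4 was titrated with test compound (Tris-HCl/2% DMSO). Conditions: excitation 280 nm, emission 290–500 nm, slits 10/5 nm, 1.0 cm quartz cell, at 296, 303, 310 and 317 K, triplicate titrations. Intensities were corrected for inner filter effect using absorbances at excitation and emission wavelengths. Ksv came from Stern-Volmer plots of F0/F vs [Q]; kq = Ksv/τ0 (τ0 ~1.0×10−8); Ka and n came from the modified Stern-Volmer equation.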

[4] = biological target: T1, apo-human transferrin (apo-hTf); assay: Thermodynamic parameters of apo-hTf complex formation; type: binding; settings: for ∆H° / ∆S°: pH 7.4, from Ksv at 296-317 K
How it was run: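 Ksv values were obtained from apo-hTf fluorescence quenching at pH 7.4 at 296, 303, 310 and 317 K. ΔH°, ΔS° and ΔG° were derived from linear regression of ln(Ksv) vs 1/T (Van't Hoff equation).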

[5] = biological target: T1, apo-human transferrin (apo-hTf); assay: UV-Vis absorbance titration of apo-hTf; type: binding; settings: for Ka at 280 nm: absorbance at 280 nm; for Association constants, Ka, 280 nm: absorbance of apo-hTf at 280 nm, pH 7.4
[6] = biological target: T1, apo-human transferrin (apo-hTf); assay: Fluorescence resonance energy transfer; type: binding; settings: for Förster critical energy transfer distance R0 / binding distance r (donor-acceptor): k^2=2/3, n=1.336, ØD=0.118; for efficiency of energy transfer E: room temperature, 1.0×10^−5 mol L^−1 each
How it was run: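 Emission spectrum of 1.0×10−5 mol L−1 apo-hTf and absorption spectrum of 1.0×10−5 mol L−1 test compound were recorded in 20 mM Tris-HCl pH 7.4 at room temperature, 260–450 nm, and their spectral overlap determined. E was calculated from apo-hTf fluorescence without and with equimolar test compound. R0 and donor–acceptor distance r came from Förster equations.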

[7] = test system: human colorectal adenocarcinoma cell line, HT-29; assay: MTT cell viability assay on HT-29, 72 h exposure; type: cell-based; settings: read-out: IC50 (±SD), HT-29, HT-29, 72 h of exposure
How it was run: as §1

[8] = test system: human breast adenocarcinoma cell line, MCF-7; settings: cited from earlier work
[9] = test system: human colorectal adenocarcinoma cell line, HT-29; settings: cited from earlier work

T1 sequence (P02787 20-698): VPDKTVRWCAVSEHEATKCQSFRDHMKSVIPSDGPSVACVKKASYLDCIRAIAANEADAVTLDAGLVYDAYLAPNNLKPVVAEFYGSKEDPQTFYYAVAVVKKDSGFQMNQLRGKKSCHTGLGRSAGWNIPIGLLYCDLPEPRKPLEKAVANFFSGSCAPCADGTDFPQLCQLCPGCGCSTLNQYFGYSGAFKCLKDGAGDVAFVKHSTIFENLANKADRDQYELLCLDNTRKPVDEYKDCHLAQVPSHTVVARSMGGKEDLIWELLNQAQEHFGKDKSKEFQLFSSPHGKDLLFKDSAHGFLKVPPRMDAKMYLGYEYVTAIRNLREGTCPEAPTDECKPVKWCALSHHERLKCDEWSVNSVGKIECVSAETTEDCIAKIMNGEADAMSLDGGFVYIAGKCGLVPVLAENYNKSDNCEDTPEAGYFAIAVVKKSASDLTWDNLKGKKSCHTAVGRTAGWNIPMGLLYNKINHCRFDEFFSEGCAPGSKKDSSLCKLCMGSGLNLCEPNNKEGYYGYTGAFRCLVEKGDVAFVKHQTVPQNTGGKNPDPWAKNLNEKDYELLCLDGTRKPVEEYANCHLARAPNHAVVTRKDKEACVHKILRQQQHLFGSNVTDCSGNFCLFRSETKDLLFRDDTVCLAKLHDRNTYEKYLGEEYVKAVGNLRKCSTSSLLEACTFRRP

## [Cl-].[Cl-].[Hf+4].c1cc[cH-]c1.c1cc[cH-]c1 [Cp2HfCl2]
[1]; compound concentration 0.4 (M)
  other secondary structure content of apo-hTf: 19.1%
  random coil content of apo-hTf: 33.7%
  α-helix content of apo-hTf: 29.7%
  β-sheet content of apo-hTf: 17.5%
[1]; compound concentration 0.8 (M)
  other secondary structure content of apo-hTf: 19.1%
  random coil content of apo-hTf: 33.8%
  α-helix content of apo-hTf: 29.5%
  β-sheet content of apo-hTf: 17.6%
[1]; compound concentration 1.2 (M)
  other secondary structure content of apo-hTf: 19.2%
  random coil content of apo-hTf: 33.8%
  α-helix content of apo-hTf: 29.3%
  β-sheet content of apo-hTf: 17.7%
[1]; compound concentration 1.6 (M)
  other secondary structure content of apo-hTf: 19.1%
  random coil content of apo-hTf: 34%
  α-helix content of apo-hTf: 29.1%
  β-sheet content of apo-hTf: 17.8%
[1]; compound concentration 2 (M)
  other secondary structure content of apo-hTf: 19.1%
  random coil content of apo-hTf: 34%
  α-helix content of apo-hTf: 29%
  β-sheet content of apo-hTf: 17.9%
[1]; compound concentration 2.4 (M)
  other secondary structure content of apo-hTf: 19.2%
  random coil content of apo-hTf: 34.1%
  α-helix content of apo-hTf: 28.7%
  β-sheet content of apo-hTf: 18%
[2]
  IC50 (±SD), MCF-7: proliferative activity
[2]; listed as Cp^2HfCl^2
  IC50 (±SD), MCF-7: Proliferative
[3]; 296 K
  biomolecular quenching rate constant kq: 1.97e+11 M⁻¹ s⁻¹
  Stern-Volmer quenching constant Ksv: 1970 M⁻¹
  number of binding sites n: 1.15
  quenching association constant Ka: 8900 M⁻¹
[3]; 303 K
  biomolecular quenching rate constant kq: 1.57e+11 M⁻¹ s⁻¹
  Stern-Volmer quenching constant Ksv: 1570 M⁻¹
  number of binding sites n: 1.17
  quenching association constant Ka: 8100 M⁻¹
[3]; 310 K
  biomolecular quenching rate constant kq: 1.36e+11 M⁻¹ s⁻¹
  Stern-Volmer quenching constant Ksv: 1360 M⁻¹
  number of binding sites n: 1.18
  quenching association constant Ka: 7500 M⁻¹
[3]; 317 K
  biomolecular quenching rate constant kq: 1.24e+11 M⁻¹ s⁻¹
  Stern-Volmer quenching constant Ksv: 1240 M⁻¹
  number of binding sites n: 1.19
  quenching association constant Ka: 7000 M⁻¹
[4]; 296 K
  ∆G°: -18.59 kJ/mol
[4]; 303 K
  ∆G°: -18.62 kJ/mol
[4]; 310 K
  ∆G°: -18.66 kJ/mol
[4]; 317 K
  ∆G°: -18.70 kJ/mol
[4]
  ∆H°: -17.07 kJ/mol
  ∆S°: 5.13 J/mol K
[5]
  Ka at 280 nm: 2110 M⁻¹
  Association constants, Ka, 280 nm: 2.11 10^3 M^−1
[6]
  Förster critical energy transfer distance R0: 6.91 nm
  binding distance r (donor-acceptor): 9.47 nm
  efficiency of energy transfer E: 0.131
[7]
  IC50: 564 µM

## N.N.[Cl][Pt][Cl] [(NH3)2Pt(II)Cl2, cis-diamminedichloroplatinum (II), reference compound]
[1]; compound concentration 0.4 (M)
  other secondary structure content of apo-hTf: 19.1%
  random coil content of apo-hTf: 33.9%
  α-helix content of apo-hTf: 28.9%
  β-sheet content of apo-hTf: 18.1%
[1]; compound concentration 0.8 (M)
  other secondary structure content of apo-hTf: 19.2%
  random coil content of apo-hTf: 33.9%
  α-helix content of apo-hTf: 28.7%
  β-sheet content of apo-hTf: 18.2%
[1]; compound concentration 1.2 (M)
  other secondary structure content of apo-hTf: 19.2%
  random coil content of apo-hTf: 34%
  α-helix content of apo-hTf: 28.5%
  β-sheet content of apo-hTf: 18.3%
[1]; compound concentration 1.6 (M)
  other secondary structure content of apo-hTf: 19.3%
  random coil content of apo-hTf: 34%
  α-helix content of apo-hTf: 28.3%
  β-sheet content of apo-hTf: 18.4%
[1]; compound concentration 2 (M)
  other secondary structure content of apo-hTf: 19.3%
  random coil content of apo-hTf: 34.1%
  α-helix content of apo-hTf: 28.1%
  β-sheet content of apo-hTf: 18.5%
[1]; compound concentration 2.4 (M)
  other secondary structure content of apo-hTf: 19.3%
  random coil content of apo-hTf: 34.1%
  α-helix content of apo-hTf: 28%
  β-sheet content of apo-hTf: 18.6%
[3]; 296 K
  biomolecular quenching rate constant kq: 1.35e+11 M⁻¹ s⁻¹
  Stern-Volmer quenching constant Ksv: 1350 M⁻¹
  number of binding sites n: 0.97
  quenching association constant Ka: 1100 M⁻¹
[3]; 303 K
  biomolecular quenching rate constant kq: 1.1e+11 M⁻¹ s⁻¹
  Stern-Volmer quenching constant Ksv: 1100 M⁻¹
  number of binding sites n: 1.01
  quenching association constant Ka: 1200 M⁻¹
[3]; 310 K
  biomolecular quenching rate constant kq: 9.8e+10 M⁻¹ s⁻¹
  Stern-Volmer quenching constant Ksv: 980 M⁻¹
  number of binding sites n: 1.04
  quenching association constant Ka: 1400 M⁻¹
[3]; 317 K
  biomolecular quenching rate constant kq: 8.6e+10 M⁻¹ s⁻¹
  Stern-Volmer quenching constant Ksv: 860 M⁻¹
  number of binding sites n: 1.07
  quenching association constant Ka: 1600 M⁻¹
[8]; read-out: IC50 (±SD), MCF-7, ref 83
  IC50: 2 µM
[8]; read-out: IC50 (±SD), MCF-7, ref 84
  IC50: 4.6 µM
[4]; 296 K
  ∆G°: -17.68 kJ/mol
[4]; 303 K
  ∆G°: -17.71 kJ/mol
[4]; 310 K
  ∆G°: -17.75 kJ/mol
[4]; 317 K
  ∆G°: -17.79 kJ/mol
[4]
  ∆H°: -16.15 kJ/mol
  ∆S°: 5.17 J/mol K
[9]; read-out: IC50 (±SD), HT-29, ref 77
  IC50: 66 µM
[9]; read-out: IC50 (±SD), HT-29, ref 84
  IC50: 23 µM
[9]; read-out: IC50 (±SD), HT-29, ref 85
  IC50: 76 µM
[5]
  Ka at 280 nm: 740 M⁻¹
  Association constants, Ka, 280 nm: 0.74 10^3 M^−1
[6]
  Förster critical energy transfer distance R0: 7.4 nm
  binding distance r (donor-acceptor): 10.35 nm
  efficiency of energy transfer E: 0.118
